Experimental data as given in ChEMBL document CHEMBL1131129, “Geometrically and conformationally restrained cinnamoyl compounds as inhibitors of HIV-1 integrase: synthesis, biological evaluation, and molecular modeling” (J Med Chem, 1998).
pIC50: −log10 of the molar value.

Columns and labels:
Homo sapiens = species: Homo sapiens; assay: Fold increase in protein-linked DNA breaks (PLDB) with respect to untreated controls.; type: functional
How it was run: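 KB cells labeled with [14C]thymidine (0.75 μCi/mL) for 48 h, trypsinized, resuspended at 3×10^5/mL, preincubated 1 h at 37 °C. […] Protein-linked DNA breaks quantified by K-SDS coprecipitation after SDS lysis, needle shearing, 65 °C incubation and 100 mM KCl precipitation. Expressed relative to untreated controls.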

MT4 = assay: Compound concentration required to reduce the exponential growth of MT-4 cells by 50%; type: functional; conditions: Homo sapiens
How it was run: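 Lymphoid MT-4 cells in suspension culture, grown at 37 °C under 5% CO2 in RPMI 1640 with 10% FCS, penicillin G and streptomycin, and checked for mycoplasma. Compounds were dissolved in DMSO as a 200 mM stock, then diluted. Cytotoxicity was read as viability of mock-infected cells by MTT. The CC50 is the concentration reducing exponential cell growth by 50%.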

KB = assay: Compound concentration required to reduce the exponential growth of KB cells by 50%; type: functional; conditions: Homo sapiens
[1] = target: T1, Human immunodeficiency virus type 1 integrase (Human immunodeficiency virus 1, UniProt Q7ZJM1); assay: (§1) Compound concentration required to reduce HIV-1 Integrase 3'-processing activity by 50%; conditions: for pIC50: read-out: IC50
T1 sequence (Q7ZJM1 whole entry): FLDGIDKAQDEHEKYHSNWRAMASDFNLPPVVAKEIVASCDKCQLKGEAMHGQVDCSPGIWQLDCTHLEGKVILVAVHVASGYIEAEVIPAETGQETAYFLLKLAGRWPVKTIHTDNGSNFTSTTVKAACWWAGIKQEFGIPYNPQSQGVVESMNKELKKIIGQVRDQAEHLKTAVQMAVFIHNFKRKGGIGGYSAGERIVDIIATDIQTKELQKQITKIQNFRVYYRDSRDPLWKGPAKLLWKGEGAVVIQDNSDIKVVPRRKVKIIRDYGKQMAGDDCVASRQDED

[2] = target: T1, Human immunodeficiency virus type 1 integrase; assay: as §1
How it was run: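 His-tagged HIV-1 IN expressed in E. coli BL21(DE3), Ni-purified with 5 mM CHAPS. Released GT dinucleotide recovered by DEAE filtration and counted. Mean of three independent determinations.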

SMILES | Fold increase (Homo sapiens) | CC50 (MT4) [µM] | CC50 (KB) [µM] | pIC50 [1] | IC50 [1] [µg/mL] | pIC50 [2]
O=C1/C(=C/c2ccc(O)c(O)c2)COC/C1=C\c1ccc(O)c(O)c1 | 0.9 | 10 | 15 | 6.70 | – | –
COc1ccc(/C=C/C(=O)/C=C(O)/C=C/c2ccc(OC)c(OC)c2)cc1OC | 1.4 | 4.1 | 2 | < 4.00 | – | –
O=C1C(=Cc2ccc(O)c(O)c2)C(=O)c2ccccc21 | 2 | 32 | 50 | 5.52 | – | –
O=C(/C=C/c1ccc(O)c(O)c1)c1ccc(O)cc1O [BUTEIN] | 2.2 | 5.3 | 9.1 | 4.70 | – | –
O=C(/C=C/c1ccc(O)c(O)c1)c1ccc(O)cc1 | 1.6 | 4.4 | 5.9 | 5.89 | – | –
Nc1nc[nH]n1 [AMITROLE] | 1.1 | 100 | 100 | – | 0.17 | –
COc1ccc(/C=C/C(=O)/C=C/c2ccc(OC)c(OC)c2)cc1OC | 1.1 | 4.1 | 6.7 | < 4.00 | – | –
O=C(/C=C(O)/C=C/c1ccccc1)/C=C/c1ccccc1 | 0.8 | 41 | 29 | < 4.00 | – | –
O=C1/C(=C/c2ccc(O)c(O)c2)CC/C1=C\c1ccc(O)c(O)c1 | 4 | 15 | 17 | 6.00 | – | –
COc1cc(/C=C2\CCC/C(=C\c3ccc(O)c(OC)c3)C2=O)ccc1O [CYCLOVALONE] | 1.8 | 2.4 | 6.7 | < 4.00 | – | –
O=C1/C(=C/c2ccc(O)c(O)c2)CCC/C1=C\c1ccc(O)c(O)c1 | 1.4 | 7.4 | 8.9 | 6.05 | – | –
COc1cc(/C=C/C(=O)CC(=O)/C=C/c2ccc(O)c(OC)c2)ccc1O [CURCUMIN] | 1 | 7.4 | 16 | 4.52 | – | –
O=C(/C=C/c1ccc(O)c(O)c1)c1ccccc1 | 1.3 | 1.7 | 3.1 | 5.64 | – | –
COc1cc([C@@H]2c3cc4c(cc3[C@@H](O[C@@H]3O[C@@H]5CO[C@@H](C)O[C@H]5[C@H](O)[C@H]3O)[C@H]3COC(=O)[C@H]23)OCO4)cc(OC)c1O [ETOPOSIDE] | – | 0.08 | 0.1 | – | – | –
O=C(/C=C/c1ccc(O)cc1)c1cccc(C(=O)/C=C/c2ccc(O)cc2)c1 | 1.2 | 35 | 22 | 4.52 | – | –
O=C(/C=C/c1ccc(O)c(O)c1)c1cccc(C(=O)/C=C/c2ccc(O)c(O)c2)c1 | 1.2 | 5 | 5.8 | 6.10 | – | –
O=C(/C=C/c1ccc(O)cc1)/C=C/c1ccc(O)cc1 | 1.1 | 1.6 | 7.4 | < 4.00 | – | –
O=C(/C=C/c1ccc(O)cc1)c1ccc(O)cc1O [ISOLIQUIRITIGENIN] | 1.7 | 7.4 | 12 | < 4.00 | – | –
O=C1/C(=C/c2ccc(O)c(O)c2)Cc2ccccc21 | 5.1 | 5.5 | 9.2 | – | – | 4.07
O=C(/C=C(O)/C=C/c1ccc(O)c(O)c1)/C=C/c1ccc(O)c(O)c1 | 1.1 | 17 | 4.1 | 6.15 | – | –
COc1cc(/C=C/C(=O)/C=C/c2ccc(O)c(OC)c2)ccc1O | 1.2 | 1.4 | 8.5 | 4.43 | – | –
CC[C@@]1(O)C(=O)OCc2c1cc1n(c2=O)Cc2cc3ccccc3nc2-1 [CAMPTOTHECIN] | 3.5 | 0.01 | 0.006 | < 4.00 | – | –
O=C(/C=C/c1ccc(O)c(O)c1)/C=C/c1ccc(O)c(O)c1 | 1.1 | 38 | 21 | 6.22 | – | –
O=C1/C(=C/c2ccc(O)c(O)c2)CNC/C1=C\c1ccc(O)c(O)c1 | 1.4 | 21 | 32 | 6.70 | – | –
O=C1/C(=C/c2ccc(O)c(O)c2)CSC/C1=C\c1ccc(O)c(O)c1 | 1.1 | 4 | 3.9 | 6.70 | – | –
O=C(/C=C/c1ccc(O)c(O)c1)CCc1ccccc1 | 1 | 15 | 30 | < 4.00 | – | –
O=C(/C=C/c1ccc(O)cc1)CC(=O)/C=C/c1ccc(O)cc1 [BISDEMETHOXYCURCUMIN] | 0.9 | 13 | 8.5 | < 4.00 | – | –
